Where two headings read alike, the source gives them in different places.
Columns and labels:
SARS-CoV-2 M^pro [1] = target: T1, SARS-CoV-2 M^pro (Severe acute respiratory syndrome coronavirus 2, UniProt P0DTD1); test: SARS-CoV-2 Mpro fluorogenic; assay type: biochemical; conditions: for time dependent inhibition: 12.5 μM; for competitive binding (Cheng-Prusoff plots): increasing substrate concentration; for inhibition at 50 µM: 0.25 h, read-out: SARS-CoV-2 M^pro % (50 μM)
[2] = Parallel artificial membrane permeability assay; assay type: in vitro ADME; conditions: PAMPA
SARS-CoV-2 M^pro [3] = target: T1, SARS-CoV-2 M^pro; test: Compound stability against SARS-CoV-2 Mpro; conditions: 8 h of incubation in assay buffer, HPLC
DENV-2 protease = target: T2, DENV-2 protease (Dengue virus type 2, UniProt P29990); test: Compound stability against DENV-2 protease; conditions: 8 h of incubation in DENV assay buffer, HPLC
T2 sequence (P29990 1476-1653 limits assumed): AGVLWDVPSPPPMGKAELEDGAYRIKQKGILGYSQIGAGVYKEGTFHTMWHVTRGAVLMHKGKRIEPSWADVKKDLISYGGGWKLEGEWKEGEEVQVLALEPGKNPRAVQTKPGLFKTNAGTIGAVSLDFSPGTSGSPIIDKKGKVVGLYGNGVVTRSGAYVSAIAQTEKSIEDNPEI

SARS-CoV-2 M^pro [4] = target: T1, SARS-CoV-2 M^pro; test: SARS-CoV-2 Mpro Michaelis-Menten kinetics; assay type: biochemical; conditions: Michaelis-Menten plot
SARS-CoV-2 M^pro [5] = target: T1, SARS-CoV-2 M^pro; test: Dilution experiment; assay type: biochemical; conditions: preincubated 100 μM for 2 h, diluted to 3 μM
DENV serotype 2 protease = DENV serotype 2 protease (Dengue virus type 2, UniProt P29990); test: DENV2 reporter gene assay; assay type: cell-based; conditions: for inhibition at 12.5 µM: HeLa, 24 h, read-out: DENV2proHeLa % (12.5 μM)
Sequence of DENV serotype 2 protease (P29990 1346-1475): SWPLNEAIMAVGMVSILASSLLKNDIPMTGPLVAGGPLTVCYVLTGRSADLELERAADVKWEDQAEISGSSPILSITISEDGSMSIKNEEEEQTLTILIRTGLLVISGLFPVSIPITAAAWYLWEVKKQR
Sequence of DENV serotype 2 protease (P29990 1476-2093): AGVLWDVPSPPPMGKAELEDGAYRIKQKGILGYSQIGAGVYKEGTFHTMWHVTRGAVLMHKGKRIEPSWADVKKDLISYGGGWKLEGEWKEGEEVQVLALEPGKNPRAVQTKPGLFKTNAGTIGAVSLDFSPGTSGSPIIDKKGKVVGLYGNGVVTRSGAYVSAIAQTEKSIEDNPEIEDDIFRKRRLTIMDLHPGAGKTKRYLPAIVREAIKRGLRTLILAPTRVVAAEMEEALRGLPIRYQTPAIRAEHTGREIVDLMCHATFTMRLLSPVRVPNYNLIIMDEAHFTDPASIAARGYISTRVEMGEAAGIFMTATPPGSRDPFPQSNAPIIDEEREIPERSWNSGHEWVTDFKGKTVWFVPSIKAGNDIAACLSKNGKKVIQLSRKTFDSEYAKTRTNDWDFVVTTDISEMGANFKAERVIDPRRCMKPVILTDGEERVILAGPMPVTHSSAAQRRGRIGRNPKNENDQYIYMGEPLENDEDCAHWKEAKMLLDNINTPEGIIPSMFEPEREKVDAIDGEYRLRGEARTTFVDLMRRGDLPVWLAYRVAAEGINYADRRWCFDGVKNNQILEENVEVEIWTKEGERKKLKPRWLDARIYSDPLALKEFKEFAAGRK
Method in brief: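 Stable DENV2proHeLa cells (DMEM, 10% heat-inactivated FCS, antibiotics) were seeded at 2 x 10^4 per well, dosed at once and incubated 24 h at 37 °C. Cells were lysed 15 min at room temperature, then coelenterazine (2.75 μM in PBS) was injected and luciferase read for 5 s. Triplicates; % inhibition vs untreated control. EC50 from a 4-parameter fit after background subtraction (cell-free wells).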

DENV2proHeLa cells = test: Cytotoxicity in DENV2proHeLa cells; assay type: cell-based
Method in brief: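 HeLa cells stably carrying the DENV2 protease reporter, kept in DMEM with 10% heat-inactivated FCS, penicillin and streptomycin. Cells were seeded at 2 x 10^4 per well and given compound dilutions straight away. Plates ran in parallel with the reporter assay for 24 h at 37 °C. Viability was read by CellTiter-Blue, with each concentration in triplicate.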

DENV serotype 2 = conditions: DENV-2 titer reduction; cited from earlier work
SARS-CoV-2 M^pro [6] = target: T1, SARS-CoV-2 M^pro; test: SARS-CoV-2 Mpro mass adduct measurement; assay type: binding; conditions: ESI-TOF, 100 μM compound
Method in brief: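 Test compound (100 μM) was incubated with active recombinant Mpro (3 μM; bacterially expressed, Ni-NTA then size-exclusion purified) in 50 mM Tris-HCl pH 7.4, 100 mM NaCl, 20% v/v ethylene glycol, 0.0016% Brij 58. Analysis was by LC-ESI-TOF MS on a C18 column: water/acetonitrile with 0.1% formic acid, 10→95% B over 4 min, 0.3 mL/min. Negative mode, Na-formate external calibration.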

[7] = read-out: DENV2proHeLa EC50, reporter gene assay in HeLa cells

N=C(N)Nc1ccc2c(c1)B(O)OC2 [Compound 4, 1-(1-Hydroxy-1,3-dihydrobenzo[c][1,2]oxaborol-6-yl)guanidine]
Hill slope of dose-response curve (SARS-CoV-2 M^pro [1]): 1.15 ± 0.07 | passive membrane permeability (in words) [2]: no permeability

N=C(N)Nc1ccc(C(=O)Nc2ccc3c(c2)B(O)OC3)cc1 [Compound 8, 4-guanidino-N-(1-hydroxy-1,3-dihydrobenzo[c][1,2]oxaborol-6-yl)benzamide]
Hill slope of dose-response curve (SARS-CoV-2 M^pro [1]): 1.14 ± 0.07 | time dependent inhibition (SARS-CoV-2 M^pro [1]): no significant increase or decrease | competitive binding (Cheng-Prusoff plots) (SARS-CoV-2 M^pro [1]): do not show competitive binding | stability against SARS-CoV-2 M^pro (SARS-CoV-2 M^pro [3]): no cleavage

O=S(=O)(Nc1ccc2c(c1)B(O)OC2)c1ccc(Cl)cc1 [Compound 11, 4-Chloro-N-(1-hydroxy-1,3-dihydrobenzo[c][1,2]oxaborol-6-yl)benzenesulfonamide]
passive membrane permeability (in words) [2]: passive permeability

O=C(Nc1ccc2c(c1)B(O)OC2)c1ccc(Oc2ccccc2)cc1 [Compound 15, N-(1-Hydroxy-1,3-dihydrobenzo[c][1,2]oxaborol-6-yl)-4-phenoxybenzamide]
passive membrane permeability (in words) [2]: passive permeability | stability against DENV-2 protease (DENV-2 protease): no decrease in the compound AUC

O=C(Nc1ccc2c(c1)B(O)OC2)c1ccccc1OCc1ccccc1 [Compound 17, 2-(Benzyloxy)-N-(1-hydroxy-1,3-dihydrobenzo[c][1,2]oxaborol-6-yl)benzamide]
passive membrane permeability (in words) [2]: passive permeability

O=C(Nc1ccc2c(c1)B(O)OC2)c1cccc(OCc2ccccc2)c1 [Compound 18, 3-(Benzyloxy)-N-(1-hydroxy-1,3-dihydrobenzo[c][1,2]oxaborol-6-yl)benzamide]
Hill slope of dose-response curve (SARS-CoV-2 M^pro [1]): 1.39 ± 0.16 | time dependent inhibition (SARS-CoV-2 M^pro [1]): no significant increase or decrease | competitive binding (Cheng-Prusoff plots) (SARS-CoV-2 M^pro [1]): do not show competitive binding | passive membrane permeability (in words) [2]: passive permeability | stability against SARS-CoV-2 M^pro (SARS-CoV-2 M^pro [3]): no cleavage | stability against DENV-2 protease (DENV-2 protease): no decrease in the compound AUC | inhibition mode (SARS-CoV-2 M^pro [4]): mixed inhibition mode | reversibility of binding (SARS-CoV-2 M^pro [5]): reversible

O=C(Nc1ccc2c(c1)B(O)OC2)c1ccc(OCc2ccc(Cl)cc2)cc1 [Compound 20, 4-((4-Chlorobenzyl)oxy)-N-(1-hydroxy-1,3-dihydrobenzo[c][1,2]oxaborol-6-yl)benzamide]
passive membrane permeability (in words) [2]: passive permeability | stability against DENV-2 protease (DENV-2 protease): no decrease in the compound AUC

O=C(Nc1cccc(C(=O)Nc2ccc3c(c2)B(O)OC3)c1)c1ccccc1 [Compound 23, 3-Benzamido-N-(1-hydroxy-1,3-dihydrobenzo[c][1,2]oxaborol-6-yl)benzamide]
stability against SARS-CoV-2 M^pro (SARS-CoV-2 M^pro [3]): no cleavage

O=C(Nc1cccc(B(O)O)c1)c1cccc(OCc2ccccc2)c1 [Compound 26, (3-(3-(Benzyloxy)benzamido)phenyl)boronic acid]
passive membrane permeability (in words) [2]: passive permeability

O=C(Nc1ccc2c(c1)B(O)OC2)c1cccc(OCc2ccccc2)n1 [Compound 28, 6-(Benzyloxy)-N-(1-hydroxy-1,3-dihydrobenzo[c][1,2]oxaborol-6-yl)picolinamide]
inhibition at 50 µM (SARS-CoV-2 M^pro [1]): 55.5 ± 7% | inhibition at 12.5 µM (DENV serotype 2 protease): 85.2 ± 4.1% | EC50 (DENV serotype 2 protease; [7]): 2500 ± 200 nM

Cc1cccc(COc2cccc(C(=O)Nc3ccc4c(c3)B(O)OC4)c2)c1 [Compound 29, N-(1-Hydroxy-1,3-dihydrobenzo[c][1,2]oxaborol-6-yl)-3-((3-methylbenzyl)oxy)benzamide]
inhibition at 50 µM (SARS-CoV-2 M^pro [1]): 45.7 ± 6.3% | EC50 (DENV serotype 2 protease): 1100 ± 100 nM | inhibition at 12.5 µM (DENV serotype 2 protease): 90 ± 0.9%

COc1cccc(COc2cccc(C(=O)Nc3ccc4c(c3)B(O)OC4)c2)c1 [Compound 30, N-(1-Hydroxy-1,3-dihydrobenzo[c][1,2]oxaborol-6-yl)-3-((3-methoxybenzyl)oxy)benzamide]
inhibition at 50 µM (SARS-CoV-2 M^pro [1]): 43.4 ± 9.1% | EC50 (DENV serotype 2 protease): 2900 ± 300 nM | inhibition at 12.5 µM (DENV serotype 2 protease): 80.4 ± 2%

N#Cc1ccc(COc2cccc(C(=O)Nc3ccc4c(c3)B(O)OC4)c2)cc1 [Compound 31, 3-((4-Cyanobenzyl)oxy)-N-(1-hydroxy-1,3-dihydrobenzo[c][1,2]oxaborol-6-yl)benzamide]
inhibition at 50 µM (SARS-CoV-2 M^pro [1]): 31.7 ± 3.6% | EC50 (DENV serotype 2 protease): 4100 ± 200 nM | inhibition at 12.5 µM (DENV serotype 2 protease): 82.2 ± 3.7% | passive membrane permeability (in words) [2]: passive permeability

O=C(Nc1ccc2c(c1)B(O)OC2)c1cccc(OCc2ccc(Cl)cc2)c1 [Compound 32, 3-((4-Chlorobenzyl)oxy)-N-(1-hydroxy-1,3-dihydrobenzo[c][1,2]oxaborol-6-yl)benzamide]
EC50 (DENV serotype 2 protease): 2400 ± 200 nM | inhibition at 12.5 µM (DENV serotype 2 protease): 83.6 ± 1.7% | stability against DENV-2 protease (DENV-2 protease): no decrease in the compound AUC

O=C(Nc1ccc2c(c1)B(O)OC2)c1cccc(OCc2c(Cl)cccc2Cl)c1 [Compound 33, 3-((2,6-Dichlorobenzyl)oxy)-N-(1-hydroxy-1,3-dihydrobenzo[c][1,2]oxaborol-6-yl)benzamide]
inhibition at 12.5 µM (DENV serotype 2 protease): 85.6 ± 4.3% | EC50 (DENV serotype 2 protease; [7]): 540 ± 50 nM | passive membrane permeability (in words) [2]: passive permeability

O=C(Nc1ccc2c(c1)B(O)OC2)c1cccc(OCC2CCCCC2)c1 [Compound 34, 3-(Cyclohexylmethoxy)-N-(1-hydroxy-1,3-dihydrobenzo[c][1,2]oxaborol-6-yl)benzamide]
EC50 (DENV serotype 2 protease): 3400 ± 500 nM

CCCCCC(=O)NC(C(=O)NCc1ccc(NC(=N)N)cc1)c1ccc(OCc2ccccc2)cc1 (centres unmarked) [NK-189, reference compound]
DENV2proHeLa % (12.5 μM) (DENV serotype 2 protease; inhibitor 12.5 μM, reporter gene assay in HeLa cells): 79.3 ± 9.7% | EC50 (DENV serotype 2 protease; [7]): 600 ± 100 nM | CC50 (DENV2proHeLa cells): > 50000 nM | antiviral activity of the reference substance (DENV serotype 2): 0.89 µM

CC(C)(C)NC(=O)N[C@H](C(=O)N1C[C@H]2[C@@H]([C@H]1C(=O)NC(CC1CCC1)C(=O)C(N)=O)C2(C)C)C(C)(C)C (some centres unmarked) [boceprevir]
mass adducts with SARS-CoV-2 M^pro (SARS-CoV-2 M^pro [6]): adducts were found
